Insulin prom inh = inhibitors of insulin promoter-driven GFP, primary screen, imaging, TRM-6 cells (human fetal islet line), eGFP reporter, cell count. reporter expression induced with tamoxifen. inhibition, % at 2 µM. 130,000 compounds, 0.9% hits;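 active means inhibition above the mean plus 3 SD, with well images judged a real hit on visual review, cut at about 60% in these data, passing the limit was not always enough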
TNAP inh no acc = human TNAP enzyme inhibitors, primary screen, biochemical, luminescent, no phosphate acceptor, uHTS; Alkaline phosphatase, tissue-nonspecific isozyme (Homo sapiens), P05186; purified TNAP, CDP-star luminescence, 30 min; inhibition, % at 20 µM; 200,000 compounds, 0.26% hits; AID 1012, 2008;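 active means tissue-nonspecific alkaline phosphatase inhibition above about 50% at 20 µM in the single-dose screen, limit read from the data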;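 further: 0% = DMSO negative control and 100% = EDTA positive control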
Target sequence (P05186 whole entry, looked up): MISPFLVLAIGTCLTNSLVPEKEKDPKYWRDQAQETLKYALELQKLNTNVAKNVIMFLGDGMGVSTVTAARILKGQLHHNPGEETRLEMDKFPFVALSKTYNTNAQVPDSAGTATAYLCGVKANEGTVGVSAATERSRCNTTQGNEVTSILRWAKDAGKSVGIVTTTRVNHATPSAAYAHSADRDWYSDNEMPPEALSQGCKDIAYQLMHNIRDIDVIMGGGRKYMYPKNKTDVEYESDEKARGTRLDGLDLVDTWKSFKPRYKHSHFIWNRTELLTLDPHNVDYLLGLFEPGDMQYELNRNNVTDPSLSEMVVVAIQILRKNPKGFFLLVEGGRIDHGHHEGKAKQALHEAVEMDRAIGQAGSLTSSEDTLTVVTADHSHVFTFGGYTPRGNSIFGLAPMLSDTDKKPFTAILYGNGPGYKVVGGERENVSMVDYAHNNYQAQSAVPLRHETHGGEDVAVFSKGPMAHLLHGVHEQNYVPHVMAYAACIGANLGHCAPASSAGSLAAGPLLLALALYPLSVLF
TNAP act hiacc = TNAP activators at high phosphate acceptor level, primary screen, biochemical, luminescence, uHTS. purified TNAP, CDP-star luminescence, 1 M DEA, 30 min; stronger effect = higher value; 0 = EDTA background, 1 = DMSO-only activity. Alkaline phosphatase, tissue-nonspecific isozyme (Homo sapiens), P05186. 200,000 tested, under 10 active. AID 1136, 2008. activation factor at 20 µM;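 active means activation factor at least 2 at 20 µM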
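Assay system: human TNAP; Input: enzyme diluted 1/800 final; Reagent: CDP-star luminogenic substrate at 100 µM final; Timing: 30 min, room temperature; Signal: luminescence; Evaluation: TNAP activation factor scaled between EDTA and DMSO control wells.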
HMGR II inh = inhibitors of E. faecalis class II HMGR, primary screen, biochemical, Enterococcus faecalis. HMG-CoA reductase (Enterococcus faecalis, mvaE). purified E. faecalis HMGR, NADPH absorbance 340 nm kinetic. inhibition, % at 10 µM. 190,000 compounds, 0.41% hits;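 active means inhibition above a set limit, the median over all tested compounds plus 3 SD, cut at about 9.5% in these data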;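 further: enzyme runs in reverse so mevalonate oxidation gives rising NADPH absorbance; 0% = complete reaction with DMSO and 100% = background rate lacking mevalonate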
TNAP inh hiacc = human TNAP enzyme inhibitors, primary screen, biochemical, luminescent, high phosphate acceptor level, uHTS. AID 1135, 2008. 200,000 compounds, 0.03% hits. inhibition, % at 20 µM. Alkaline phosphatase, tissue-nonspecific isozyme (Homo sapiens), P05186. purified TNAP, CDP-star luminescence, 1 M DEA;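 active means over 50% inhibition of tissue-nonspecific alkaline phosphatase at 20 µM in the single-dose screen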;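 further: plate controls were DMSO wells for no effect and EDTA-quenched wells as full inhibition for full effect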
Starred values were filed as active, the others as inactive; . = not tested or not shown. An excerpt weighted towards active compounds, which were near 1.2% of everything screened.

SMILES | Insulin prom inh | TNAP inh no acc | TNAP act hiacc | HMGR II inh | TNAP inh hiacc
CC(=O)OCC1=C(C(=O)O)N2C(=O)C(NC(=O)c3ccc(F)cc3)C2SC1 (stereo unspecified) | 8.3 | -15.5 | 1.1 | 11.3* | -6.5
CCCOC(=O)c1ccc(NC(=O)c2nc3nc(C)cc(C)n3n2)cc1 | . | -0.1 | 1 | 3.1 | 2.5
c1ccc(OCCSc2nc3ccccc3[nH]2)cc1 | -53.5 | -33.4 | 1 | 13.0* | -1.6
COc1ccc(CNC(=O)c2cc3c(s2)CN(Cc2ccccc2)C3)cc1 | . | -0.4 | 1.1 | -6.9 | -5.1
CCOC(=O)c1cnc(Nc2nc3ccccc3o2)nc1CN1CCN(C)CC1 | -10.3 | -3.5 | 1 | -2.3 | -1.5
COc1cc(OC)c(OC)cc1/C=N/NC(=O)c1cc(-c2cccn2C)n[nH]1 | . | 85.4* | 0.9 | -0.4 | 10.1
O=[N+]([O-])c1ccc(N/N=C/c2ccc(O)c(O)c2O)c(S(=O)(=O)N2CCOCC2)c1 | . | 29.6 | 0.6 | 21.8* | 35.4
COc1ccc(/C(O)=C2/C(=O)C(=O)N(CCCC(=O)O)C2c2ccc(OC)c(OC)c2)cc1 (stereo unspecified) | -16.1 | -4.1 | 1.1 | -10.3 | -10.7
O=C(O)c1cc(-c2cccs2)[nH]n1 | . | 83.4* | 1.1 | -5.8 | -6.6
CN(C)c1ccnc(SCc2ccccc2Cl)c1C#N | 72.7* | -10.2 | 1.1 | 1.3 | -9.4
Cn1c(=O)cc(SCC(=O)N2CCN(c3ccccc3)CC2)c2ccccc21 | 84.6* | -10.6 | 1 | -2.2 | -0.7
CC(=O)OCC1=C(C(=O)O)N2C(=O)C(NC(=O)C(C)Cn3nc(C)c(Cl)c3C)C2SC1 (stereo unspecified) | . | -3.1 | 1 | -6.1 | -1.8
CCOc1ccc(CN2CCN(Cc3cc4ccccc4[nH]3)CC2CCO)cc1 (stereo unspecified) | -38.1 | -0.1 | 1 | 13.8* | 2.6
CC(C)(C)c1ccc(/C=N/OCC(=O)NCc2ccc(F)cc2)cc1 | -14.3 | -1.4 | 1 | -0.7 | -3.0
NC(=O)CSc1nnc2ccc(-c3ccco3)nn12 | 68.4* | -9.6 | 1 | -3.5 | -3.3
CCOC(=O)c1ccc(N/N=C/c2cc(Br)cc([N+](=O)[O-])c2O)cc1 | 0.0 | 47.5 | 0.4 | 0.4 | 56.3*
O=C(OCC(=O)N1CCCCCC1)c1n[nH]c(=O)c2ccccc12 | . | -7.2 | 1.1 | -2.2 | -6.9
Cc1ccc(Nc2nc(N)nc(CN3CCCCCC3)n2)cc1 | 2.8 | -7.7 | 1.1 | -3.0 | -5.3
COCn1c(-c2ccc(OC)cc2)nc2ccccc21 | 92.3* | -9.5 | 1 | 0.3 | -4.0
COc1cc(/C=N/NC(=O)c2ccc(=O)[nH]n2)ccc1O | -13.3 | -37.2 | 1 | 4.0 | 1.0
Cc1cc(N2CCOCC2)nc2ccc(NC(=S)N3CCCCC3C)cc12 (stereo unspecified) | 72.7* | 0.8 | 1 | 1.6 | -0.9
CCN(CC)c1ccc(N2C(=O)CSC2=S)cc1 | 21.4 | 57.0* | 0.9 | 2.4 | 9.9
CS(=O)(=O)c1cnc2c(-c3ccc(F)cc3)cnn2c1N | . | -7.6 | 1 | 4.4 | -3.0
COc1cc(NC(=O)c2cccs2)c(C(=O)OCC(=O)NC(C)c2ccccc2)cc1OC (stereo unspecified) | 70.3* | -6.1 | 1.1 | -1.2 | -5.0
COc1ccc2cc(C(=O)OC(C)C)sc(=O)c2c1OC | 71.4* | 3.1 | 1 | 0.0 | -4.4
SMILES | Insulin prom inh | TNAP inh no acc | TNAP act hiacc | HMGR II inh | TNAP inh hiacc
CC1CCN(c2cc(C#N)c(C#N)cc2[N+](=O)[O-])CC1 | 8.3 | -1.0 | 1 | 3.0 | 2.8
O=C(NC1CCCCC1)C(c1ccc(O)c(O)c1)N(C(=O)Cn1nnc2ccccc21)c1cccc(O)c1 (stereo unspecified) | . | 50.6* | 1 | -2.4 | -0.1
Nc1nc(SCC(=O)Nc2ccc(Cl)cn2)n[nH]1 | -15.0 | 6.4 | 1 | -2.7 | 0.4
CCCCOC(=O)CSc1n[nH]c(=O)[nH]c1=O | 78.6* | -3.3 | 1 | -5.2 | 2.0
CC(C)OC(=O)c1ccc(N)cc1 | . | -10.8 | 1.1 | -6.5 | -7.5
Cc1ccc(S(=O)(=O)N2CCCCC2)cc1NC(=O)COC(=O)C1=COCCO1 | 18.8 | -11.0 | 1 | 0.7 | -4.2
Cc1noc(C)c1S(=O)(=O)N1CCC(C(=O)NCCCN2CC(C)CC(C)C2)CC1 (stereo unspecified) | 18.5 | -16.8 | 1.1 | -5.1 | -7.1
COc1cc(/C=N/NC(=O)c2cc(C34CC5CC(CC(C5)C3)C4)[nH]n2)ccc1O | 0.0 | 54.4* | 1 | 5.0 | -0.9
O=C(Cc1ccccc1)N/N=C/c1ccc2cccc(O)c2n1 | . | -10.5 | 1 | -4.2 | -0.2
Nc1nonc1-n1nncc1-c1ccccc1 | -53.9 | -1.1 | 1 | 11.2* | -4.8
CCOC(=O)c1cc(NC(=O)Nc2ccc(Br)cc2)c(C)nc1C | 11.8 | -16.1 | 1.1 | -1.0 | -5.7
Cc1ccc(NCc2cccnc2)c(Br)c1 | 66.7* | 1.3 | 1 | -4.8 | 0.1
CC1=C(C(=O)Nc2ccc(C)cc2)C(c2ccco2)NC(=O)N1 (stereo unspecified) | -19.1 | -13.1 | 1 | -0.7 | -3.7
CCN(Cc1cc(=O)n2cc(Cl)c(C)c(Cl)c2n1)Cc1nc2ccccc2c(=O)[nH]1 | 0.0 | -7.0 | 1 | 10.4* | -1.3
COc1ccc(/C=N/NC(=O)c2cc(-c3cccn3C)n[nH]2)cc1OC | 31.0 | 94.2* | 1 | -0.1 | 2.8
Cc1cc(N)n2ncc(-c3ccc(Cl)cc3)c2n1 | 32.4 | -11.2 | 1 | 10.6* | 2.8
COc1cc(/C=N/Nc2ccc([N+](=O)[O-])cc2S(=O)(=O)N2CCOCC2)cc(OC)c1OC | -64.3 | 8.9 | 0.9 | -2.7 | 12.6
COc1ccc(NC(C)=O)cc1C | 71.4* | -9.1 | 1.1 | -7.2 | -5.0
Cc1cccc(NC(=O)CN2CCSc3ccccc32)c1 | 33.3 | 1.8 | 1 | 13.3* | 4.7
Cc1csc(=N)n1-c1ccc(Cl)cc1 | 90.9* | 5.3 | 1 | -5.3 | 1.1
O=C1C2C3C=CC(C3)C2C(=O)N1c1n[nH]c(-c2cccnc2)n1 (stereo unspecified) | 16.7 | 59.1* | 1 | 1.7 | -2.1
CN(CCO)c1cc(NCCCN2CCC(Cc3ccccc3)CC2)c2nonc2c1[N+](=O)[O-] | -66.7 | 1.8 | 0.9 | 13.5* | 8.6
Cc1ccc2c(c1)nnn2C1CCN(C(=O)NCc2ccccc2)CC1 | 25.0 | 2.4 | 1 | -2.2 | -2.5
O=C(O)c1ccccc1NSc1ccccc1[N+](=O)[O-] | . | 3.5 | 1 | -2.1 | 0.3
CC1CCN(c2cc(N)c(Cl)cc2[N+](=O)[O-])CC1 | -12.9 | -0.7 | 1 | 15.8* | 3.0
Cc1ccccc1NC(=S)c1nc2ccccc2[nH]1 | 97.4* | -61.7 | 1 | -1.9 | -4.3
CCN(Cc1ccncc1)Cc1nc(-c2ccc(C(=O)OC)cc2)no1 | . | -2.7 | 1 | -6.2 | -3.6
CCOC(=O)c1cnc(SCCc2ccccc2)nc1N | -30.8 | -12.8 | 1.1 | 2.1 | -5.5
